In ChEMBL document CHEMBL2390901, “Synthesis and biological evaluation of N-(4-hydroxy-3-mercaptonaphthalen-1-yl)amides as inhibitors of angiogenesis and tumor growth” (Eur J Med Chem, 2013):
The source made the active and inactive calls. The calls are words filed in the database; no cut-off is given here.

How the values were obtained:
MDA-MB-231 = experiment: Antiproliferative activity against human MDA-MB-231 cells after 48 hrs by MTT assay; format: functional, cell-based; details: MDA-MB-231, 48 h
Method in brief: (§1)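 Cells kept in RPMI 1640 with 10 % FBS at 37 °C, 5 % CO2. Seeded 5,000/well, allowed 4 h, then exposed to serial dilutions for 48 h. MTT added for the last 4 h; formazan dissolved in DMSO, absorbance at 570 nm.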

PC-3 = experiment: Antiproliferative activity against human PC3 cells after 48 hrs by MTT assay; format: functional, cell-based; details: PC-3, 48 h; method in brief: as §1
HCT-116 = experiment: Antiproliferative activity against human HCT116 cells after 48 hrs by MTT assay; format: functional, cell-based; details: HCT-116, 48 h; method in brief: as §1
[1] = target: ALK tyrosine kinase receptor (Homo sapiens) (UniProt Q9UM73); experiment: Inhibition of ALK (unknown origin) at 10 uM after 30 mins by fluorescence assay
Sequence of ALK tyrosine kinase receptor (Homo sapiens) (Q9UM73 19-1620 limits assumed): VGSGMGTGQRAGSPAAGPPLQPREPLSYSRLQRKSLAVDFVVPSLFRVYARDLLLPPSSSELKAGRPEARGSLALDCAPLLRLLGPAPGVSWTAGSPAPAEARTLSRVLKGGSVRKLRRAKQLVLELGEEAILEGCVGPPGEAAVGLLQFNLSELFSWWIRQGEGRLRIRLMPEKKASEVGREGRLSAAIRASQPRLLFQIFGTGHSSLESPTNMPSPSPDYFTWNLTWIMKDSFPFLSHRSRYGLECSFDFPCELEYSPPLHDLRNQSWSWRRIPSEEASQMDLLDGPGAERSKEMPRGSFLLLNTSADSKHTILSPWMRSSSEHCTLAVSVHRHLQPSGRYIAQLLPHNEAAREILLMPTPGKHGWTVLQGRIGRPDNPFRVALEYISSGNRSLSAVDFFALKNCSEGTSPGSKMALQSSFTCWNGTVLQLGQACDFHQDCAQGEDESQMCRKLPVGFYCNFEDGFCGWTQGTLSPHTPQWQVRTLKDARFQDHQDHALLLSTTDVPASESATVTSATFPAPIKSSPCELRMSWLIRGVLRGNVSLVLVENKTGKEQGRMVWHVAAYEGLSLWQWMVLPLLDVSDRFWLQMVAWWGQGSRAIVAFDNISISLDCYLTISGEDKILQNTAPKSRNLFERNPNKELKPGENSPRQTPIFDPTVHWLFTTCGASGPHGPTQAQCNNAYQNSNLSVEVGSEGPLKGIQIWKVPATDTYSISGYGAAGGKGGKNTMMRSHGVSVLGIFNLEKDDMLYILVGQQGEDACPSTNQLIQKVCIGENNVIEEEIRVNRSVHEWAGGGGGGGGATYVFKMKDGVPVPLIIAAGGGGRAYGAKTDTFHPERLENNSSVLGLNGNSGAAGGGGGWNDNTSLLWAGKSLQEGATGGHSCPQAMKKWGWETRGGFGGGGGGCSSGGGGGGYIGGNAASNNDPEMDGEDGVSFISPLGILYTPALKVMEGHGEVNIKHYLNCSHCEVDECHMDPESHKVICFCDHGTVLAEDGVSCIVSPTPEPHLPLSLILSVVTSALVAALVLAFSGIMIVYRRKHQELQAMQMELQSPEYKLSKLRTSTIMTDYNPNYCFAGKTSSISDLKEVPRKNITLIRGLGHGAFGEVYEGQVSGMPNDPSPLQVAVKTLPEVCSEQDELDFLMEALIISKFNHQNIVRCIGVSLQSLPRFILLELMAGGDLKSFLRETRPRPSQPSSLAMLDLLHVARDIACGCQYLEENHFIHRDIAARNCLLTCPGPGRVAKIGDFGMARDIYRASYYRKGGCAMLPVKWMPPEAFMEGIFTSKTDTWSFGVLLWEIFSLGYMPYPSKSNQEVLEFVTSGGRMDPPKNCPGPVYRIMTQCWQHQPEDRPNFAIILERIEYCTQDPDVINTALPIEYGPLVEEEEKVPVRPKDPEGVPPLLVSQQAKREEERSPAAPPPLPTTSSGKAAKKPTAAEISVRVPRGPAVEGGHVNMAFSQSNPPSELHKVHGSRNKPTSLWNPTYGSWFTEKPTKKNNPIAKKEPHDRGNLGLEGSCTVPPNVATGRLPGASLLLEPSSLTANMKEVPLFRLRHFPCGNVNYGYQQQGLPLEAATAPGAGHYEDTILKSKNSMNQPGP
Method in brief: (§2)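 Single 10 μM test. Enzyme preincubated with compound in Hepes/Tris pH 7.4, EGTA/Tris, MgCl2, DTT, 0.008 % Tween 20. Substrate peptide and ATP added; 30 min at room temperature. Stopped with EDTA; europium-labelled anti-phospho PT66 antibody added, TR-FRET read after 60 min. Percent inhibition versus control enzyme activity; no-enzyme basal control; duplicate.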

Aorta [2] = experiment: Antiangiogenic activity in Sprague-Dawley rat aortic rings assessed as inhibition of microvessel outgrowth at 50 uM after 6 days by matrigel assay; format: functional; details: for inhibition at 50 µM: 144 h
Method in brief: (§3)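 Aortas from 8–10-week-old male Sprague Dawley rats cleaned of fibroadipose tissue, cut into 1-mm rings, embedded between two Matrigel layers. Compound or vehicle (0.5 % DMSO) added every other day for 6 days; imaged day 7 (×200). Sprouting area quantified as pixels versus vehicle; mean ± SD, three independent experiments.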

[3] = target: RAC-alpha serine/threonine-protein kinase (Homo sapiens) (UniProt P31749); experiment: Inhibition of AKT1 (unknown origin) at 10 uM after 30 mins by fluorescence assay; method in brief: as §2
Sequence of RAC-alpha serine/threonine-protein kinase (Homo sapiens) (P31749 whole entry): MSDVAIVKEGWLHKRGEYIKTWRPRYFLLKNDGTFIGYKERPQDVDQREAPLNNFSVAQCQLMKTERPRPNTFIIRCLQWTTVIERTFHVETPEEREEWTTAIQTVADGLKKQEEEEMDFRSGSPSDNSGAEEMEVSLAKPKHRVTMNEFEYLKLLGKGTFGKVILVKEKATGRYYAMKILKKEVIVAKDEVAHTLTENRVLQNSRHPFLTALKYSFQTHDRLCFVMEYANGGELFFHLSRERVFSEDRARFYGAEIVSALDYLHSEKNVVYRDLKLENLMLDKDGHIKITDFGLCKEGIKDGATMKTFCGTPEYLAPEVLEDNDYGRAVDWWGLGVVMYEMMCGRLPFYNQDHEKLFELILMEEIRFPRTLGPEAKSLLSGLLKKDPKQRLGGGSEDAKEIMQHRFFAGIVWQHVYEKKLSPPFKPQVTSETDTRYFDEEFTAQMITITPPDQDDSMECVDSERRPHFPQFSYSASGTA

Aorta [4] = experiment: Antiangiogenic activity in Sprague-Dawley rat aortic rings assessed as inhibition of microvessel outgrowth at 1 uM after 6 days by matrigel assay; format: functional; details: 144 h; method in brief: as §3
Aorta [5] = experiment: Antiangiogenic activity in Sprague-Dawley rat aortic rings assessed as reduction of microvessel outgrowth after 6 days by matrigel assay; format: functional, tissue-based; method in brief: as §3
HUVEC [6] = experiment: Antiangiogenic activity in HUVEC assessed as inhibition of tube formation at 50 uM after 6 hrs by matrigel assay; format: functional; details: Homo sapiens
Method in brief: (§4)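 HUVECs seeded at 40,000 cells/well on Matrigel (gelled 30 min, 37 °C) in M199 with 5 % FBS plus compound or vehicle (0.5 % DMSO); 6 h at 37 °C, 5 % CO2. Tubes photographed by phase-contrast (×200); tube area measured as pixels and compared with vehicle. Mean ± SD of three independent experiments.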

K562 = experiment: Antiproliferative activity against human K562 cells after 48 hrs by MTT assay; format: functional, cell-based; details: K562, 48 h; method in brief: as §1
A549 = experiment: Antiproliferative activity against human A549 cells after 48 hrs by MTT assay; format: functional, cell-based; details: A549, 48 h; method in brief: as §1
MCF7 = experiment: Antiproliferative activity against human MCF7 cells after 48 hrs by MTT assay; format: functional, cell-based; details: MCF7, 48 h; method in brief: as §1
[7] = target: Platelet-derived growth factor receptor beta (Homo sapiens) (UniProt P09619); experiment: Inhibition of PDGFR-beta (unknown origin) at 10 uM after 30 mins by fluorescence assay
Sequence of Platelet-derived growth factor receptor beta (Homo sapiens) (P09619 whole entry): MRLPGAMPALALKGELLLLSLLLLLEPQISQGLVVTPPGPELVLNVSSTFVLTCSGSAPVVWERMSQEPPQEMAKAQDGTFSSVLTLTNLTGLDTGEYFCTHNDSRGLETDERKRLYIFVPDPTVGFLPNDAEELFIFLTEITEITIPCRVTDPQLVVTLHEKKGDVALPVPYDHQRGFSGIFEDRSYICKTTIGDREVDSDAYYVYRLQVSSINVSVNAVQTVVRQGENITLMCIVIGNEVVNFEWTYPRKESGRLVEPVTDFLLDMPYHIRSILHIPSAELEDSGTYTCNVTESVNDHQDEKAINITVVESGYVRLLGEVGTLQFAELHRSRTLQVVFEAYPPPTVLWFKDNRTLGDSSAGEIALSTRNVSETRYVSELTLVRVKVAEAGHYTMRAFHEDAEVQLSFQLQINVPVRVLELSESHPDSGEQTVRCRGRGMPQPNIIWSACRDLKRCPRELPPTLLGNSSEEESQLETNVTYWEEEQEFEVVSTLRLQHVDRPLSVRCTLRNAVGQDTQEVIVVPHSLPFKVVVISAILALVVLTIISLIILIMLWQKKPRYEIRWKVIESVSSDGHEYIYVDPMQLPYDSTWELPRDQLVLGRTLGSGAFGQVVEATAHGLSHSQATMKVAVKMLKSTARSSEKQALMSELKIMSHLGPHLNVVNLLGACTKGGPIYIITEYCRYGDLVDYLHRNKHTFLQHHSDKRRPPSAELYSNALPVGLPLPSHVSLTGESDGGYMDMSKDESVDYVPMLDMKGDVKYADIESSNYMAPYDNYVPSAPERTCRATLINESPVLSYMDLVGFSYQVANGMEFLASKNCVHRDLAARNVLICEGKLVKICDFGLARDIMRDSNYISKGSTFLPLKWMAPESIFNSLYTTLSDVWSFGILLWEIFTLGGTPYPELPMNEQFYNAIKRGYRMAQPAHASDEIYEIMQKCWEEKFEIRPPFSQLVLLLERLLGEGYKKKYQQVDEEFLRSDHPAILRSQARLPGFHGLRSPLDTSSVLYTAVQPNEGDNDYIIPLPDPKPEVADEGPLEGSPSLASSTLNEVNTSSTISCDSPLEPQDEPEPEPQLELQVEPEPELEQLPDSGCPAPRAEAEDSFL

HUVEC [8] = experiment: Antiangiogenic activity in HUVEC assessed as inhibition of tube formation at 10 uM after 6 hrs by matrigel assay; format: functional; details: Homo sapiens; method in brief: as §4
[9] = target: Vascular endothelial growth factor receptor 2 (Homo sapiens) (UniProt P35968); experiment: Inhibition of VEGFR2 (unknown origin) at 10 uM after 30 mins by fluorescence assay
Sequence of Vascular endothelial growth factor receptor 2 (Homo sapiens) (P35968 whole entry): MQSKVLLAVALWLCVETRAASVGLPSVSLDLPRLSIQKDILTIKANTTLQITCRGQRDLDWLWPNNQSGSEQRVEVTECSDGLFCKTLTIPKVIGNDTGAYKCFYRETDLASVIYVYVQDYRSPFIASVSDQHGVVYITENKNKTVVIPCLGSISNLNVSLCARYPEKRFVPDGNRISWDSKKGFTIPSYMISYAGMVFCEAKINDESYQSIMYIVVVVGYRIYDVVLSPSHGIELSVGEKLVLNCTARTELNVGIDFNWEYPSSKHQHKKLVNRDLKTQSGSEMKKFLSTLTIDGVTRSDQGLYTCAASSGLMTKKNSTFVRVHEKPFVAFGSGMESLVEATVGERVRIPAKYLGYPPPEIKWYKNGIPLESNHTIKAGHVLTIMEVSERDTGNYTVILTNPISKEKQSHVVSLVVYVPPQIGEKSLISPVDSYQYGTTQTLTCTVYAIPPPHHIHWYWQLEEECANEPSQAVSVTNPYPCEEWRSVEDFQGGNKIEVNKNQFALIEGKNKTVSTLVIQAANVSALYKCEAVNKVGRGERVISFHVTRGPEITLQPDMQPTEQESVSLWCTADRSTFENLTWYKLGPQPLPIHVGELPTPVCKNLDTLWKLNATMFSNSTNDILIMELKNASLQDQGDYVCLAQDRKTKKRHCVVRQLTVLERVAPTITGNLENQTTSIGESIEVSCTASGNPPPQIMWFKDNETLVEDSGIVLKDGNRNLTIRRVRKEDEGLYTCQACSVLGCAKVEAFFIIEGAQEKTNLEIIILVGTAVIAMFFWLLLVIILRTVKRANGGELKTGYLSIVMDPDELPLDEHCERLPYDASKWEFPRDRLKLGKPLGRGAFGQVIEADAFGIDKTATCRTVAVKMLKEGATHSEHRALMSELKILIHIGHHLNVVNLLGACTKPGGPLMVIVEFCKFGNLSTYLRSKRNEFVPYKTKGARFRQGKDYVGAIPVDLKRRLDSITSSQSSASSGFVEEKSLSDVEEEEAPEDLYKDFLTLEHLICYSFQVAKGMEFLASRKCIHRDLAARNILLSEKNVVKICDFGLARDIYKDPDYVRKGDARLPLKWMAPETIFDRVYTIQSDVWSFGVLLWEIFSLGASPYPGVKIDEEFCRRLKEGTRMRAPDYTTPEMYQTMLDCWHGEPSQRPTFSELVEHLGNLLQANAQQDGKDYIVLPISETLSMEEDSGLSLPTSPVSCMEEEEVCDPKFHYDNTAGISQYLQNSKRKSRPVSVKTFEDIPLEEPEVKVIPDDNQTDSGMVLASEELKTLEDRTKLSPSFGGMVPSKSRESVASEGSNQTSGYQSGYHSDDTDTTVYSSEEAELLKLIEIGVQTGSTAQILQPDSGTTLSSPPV

HUVEC [10] = experiment: Antiproliferative activity against human HUVEC cells after 48 hrs by MTT assay; format: functional, cell-based; method in brief: as §1
Aorta [11] = experiment: Antiangiogenic activity in Sprague-Dawley rat aortic rings assessed as inhibition of microvessel outgrowth at 10 uM after 6 days by matrigel assay; format: functional; details: 144 h; method in brief: as §3

IC50 (MDA-MB-231) | IC50 (PC-3) | IC50 (HCT-116) | inhibition [1] | inhibition [3] | IC50 (K562) | IC50 (A549) | IC50 (MCF7) | inhibition [7] | inhibition [9] | Structure (SMILES) | inhibition (Aorta [2]) | inhibition at 1 µM (Aorta [4]) | Activity (Aorta [5]) | inhibition at 50 µM (HUVEC [6]) | inhibition at 50 µM (Aorta [2]) | inhibition at 10 µM (HUVEC [8]) | IC50 (HUVEC [10]) | inhibition (HUVEC [8]) | inhibition at 10 µM (Aorta [11])
> 100 µM | 42.1 µM | > 100 µM | inactive | 19.4% |  |  |  |  |  | COc1cccc(C(=O)Nc2cc(Sc3ncn[nH]3)c(O)c3ccccc23)c1 | Active |  |  |  |  |  |  |  | 
54.2 µM | > 100 µM | 31.7 µM | inactive | 50.7% | 37.2 µM | > 100 µM | > 100 µM |  |  | O=C(Nc1cc(Sc2ncnc3nc[nH]c23)c(O)c2ccccc12)c1ccccc1[N+](=O)[O-] |  | > 70% | Dose-dependent effect | > 80% | 96% |  |  |  | 
21.4 µM | 52.5 µM | 10.2 µM | 56.8% | 85.8% | 10.8 µM | 40.5 µM | 2.81 µM | 37.9% | 65.2% | O=C(Nc1cc(Sc2ncn[nH]2)c(O)c2ccccc12)c1ccccc1[N+](=O)[O-] |  | 91% | Dose-dependent effect | > 80% | 95% | 83% | 5.34 µM |  | 
48 µM | 26.9 µM | 70.2 µM | inactive | 29.3% |  |  |  |  |  | O=C(Nc1cc(Sc2ncn[nH]2)c(O)c2ccccc12)c1cccc([N+](=O)[O-])c1 | Active |  |  |  |  |  |  |  | 
25.7 µM | 5.52 µM | 43.3 µM | inactive | 50.1% | 18.8 µM | 41.9 µM | > 100 µM |  |  | O=C(Nc1cc(Sc2ncn[nH]2)c(O)c2ccccc12)c1ccc(Cl)cc1 | inactive |  |  | 65% |  |  | > 100 µM | Active | 
> 100 µM | > 100 µM | > 100 µM | 4.2% | 7.5% |  |  |  |  |  | O=C(Nc1cc(Sc2nncs2)c(O)c2ccccc12)c1ccc(Cl)cc1 | Active |  |  | > 80% |  |  |  |  | 
52.5 µM | > 100 µM | > 100 µM | 14.9% | 31.6% |  |  |  |  |  | COc1ccc(/C=C/C(=O)Nc2cc(Sc3ncn[nH]3)c(O)c3ccccc23)cc1OC | Active |  |  |  |  |  |  |  | 
> 100 µM | 53.5 µM | > 100 µM | 3.37% | 37.3% |  |  |  |  |  | O=C(Nc1cc(Sc2ncn[nH]2)c(O)c2ccccc12)c1ccc([N+](=O)[O-])cc1 | Active |  |  | > 80% |  |  |  |  | 
> 100 µM | > 100 µM | > 100 µM | inactive | 26.1% |  |  |  |  |  | O=C(/C=C/c1ccccc1)Nc1cc(Sc2ncn[nH]2)c(O)c2ccccc12 | Active |  |  | > 80% |  |  |  |  | 
23 µM | 66.4 µM | > 100 µM | inactive | 21.7% | 16.9 µM | 38.4 µM | 14.4 µM |  |  | O=C(Nc1cc(Sc2ncnc3nc[nH]c23)c(O)c2ccccc12)c1ccc(Cl)cc1 |  | > 70% | Dose-dependent effect |  | 92% |  | 7.53 µM |  | 
> 100 µM | > 100 µM | > 100 µM |  |  |  |  |  |  |  | O=C(Nc1cc(Sc2ncnc3nc[nH]c23)c(O)c2ccccc12)c1ccc([N+](=O)[O-])cc1 | Active |  |  |  |  |  |  |  | 
> 100 µM | 59.5 µM | > 100 µM | inactive | 20.2% |  |  |  |  |  | Cc1cccc(C(=O)Nc2cc(Sc3ncn[nH]3)c(O)c3ccccc23)c1 | Active |  |  |  |  |  |  |  | 
> 100 µM | > 100 µM | > 100 µM | 0.7% | 31.8% |  |  |  |  |  | O=C(/C=C/c1ccc(Cl)cc1)Nc1cc(Sc2ncn[nH]2)c(O)c2ccccc12 | Active |  |  |  |  |  |  |  | 
> 100 µM | > 100 µM | > 100 µM | inactive | 13.1% |  |  |  |  |  | Cn1nnnc1Sc1cc(NC(=O)c2ccc(Cl)cc2)c2ccccc2c1O | Active |  |  |  |  |  |  |  | 
> 100 µM | > 100 µM | > 100 µM | inactive | 30.8% |  |  |  |  |  | COc1ccc(C(=O)Nc2cc(Sc3ncn[nH]3)c(O)c3ccccc23)cc1 | Active |  |  |  |  |  |  |  | 
> 100 µM | 49.5 µM | > 100 µM | 9.25% | 8.48% |  |  |  |  |  | Cc1nnc(Sc2cc(NC(=O)c3ccc(Cl)cc3)c3ccccc3c2O)s1 |  | 18% | Dose-dependent effect | > 80% | 91% | 81% |  |  | 23%
45.1 µM | > 100 µM | > 100 µM | inactive | 41.6% |  |  |  |  |  | O=C(Nc1cc(Sc2ncn[nH]2)c(O)c2ccccc12)c1ccc2ccccc2c1 | Active |  |  |  |  |  |  |  | 
> 100 µM | > 100 µM | > 100 µM | inactive | 40.6% |  |  |  |  |  | O=C(/C=C/c1ccc([N+](=O)[O-])cc1)Nc1cc(Sc2ncn[nH]2)c(O)c2ccccc12 | Active |  |  |  |  |  |  |  | 
> 100 µM | 85.6 µM | > 100 µM | inactive | 46% |  |  |  |  |  | O=C(Nc1cc(Sc2ncn[nH]2)c(O)c2ccccc12)c1cccc(Cl)c1 | Active |  |  | > 80% |  |  |  |  | 

Structure (SMILES) | IC50 (MDA-MB-231) | IC50 (PC-3) | IC50 (HCT-116) | inhibition [1] | inhibition [3] | IC50 (K562) | IC50 (A549) | IC50 (MCF7) | inhibition [7] | inhibition [9] | inhibition (Aorta [2]) | inhibition at 1 µM (Aorta [4]) | Activity (Aorta [5]) | inhibition at 50 µM (HUVEC [6]) | inhibition at 50 µM (Aorta [2]) | inhibition at 10 µM (HUVEC [8]) | IC50 (HUVEC [10]) | inhibition (HUVEC [8]) | inhibition at 10 µM (Aorta [11])
CN[C@@H]1C[C@H]2O[C@@](C)([C@@H]1OC)n1c3ccccc3c3c4c(c5c6ccccc6n2c5c31)C(=O)NC4 |  |  |  | 97.9% |  |  |  |  |  |  |  |  |  |  |  |  |  |  | 
CNC(=O)c1cc(Oc2ccc(NC(=O)Nc3ccc(Cl)c(C(F)(F)F)c3)cc2)ccn1 [SORAFENIB] | 14.6 µM | 24.2 µM | 8.08 µM |  |  | 13.8 µM | 12.5 µM | 7.33 µM |  |  |  |  |  |  |  |  | 6.42 µM |  | 
